The record followed here is ChEMBL document CHEMBL4339195, “Di-aryl Sulfonamide Motif Adds π-Stacking Bulk in Negative Allosteric Modulators of the NMDA Receptor” (ACS Med Chem Lett, 2019).

Test [1] deals with Glutamate NMDA receptor; Grin1/Grin2c (Rattus norvegicus, UniProt P35439+Q00961). Put plainly: Negative allosteric modulation of recombinant rat GluN1/GluN2C expressed in Xenopus laevis oocytes assessed as inhibition of glutamate/glycine-induced current response at -40 mV holding potential by two-electrode voltage clamp method. The test is classed as cell-based. In outline: (§1)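 Oocytes recorded while the drug is co-applied with a maximally effective 100 µM glutamate plus 30 µM glycine. Response is expressed as percent of the glutamate/glycine control. IC50 comes from a Hill fit to the average composite concentration-response curve. 8-16 oocytes from 2-3 frogs per compound and receptor.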
For orientation: In two-electrode clamp one electrode senses voltage and the other passes current.

Test [2] relates to Glutamate receptor 4 (Homo sapiens), P48058 [L505Y]. In words: Negative allosteric modulation of human GluA4 L505Y mutant expressed in Xenopus laevis oocytes assessed as inhibition of glutamate-induced current response at 30 uM at -40 mV holding potential by two-electrode voltage clamp method relative to glutamate alone. The test is classed as cell-based. In outline:
(§2)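 Oocyte two-electrode voltage clamp at -40 mV holding. Test compound co-applied with agonist; response given as percent of the mean of control and recovery currents to agonist alone. Agonists: 100 µM glutamate (AMPA, kainate), 100 µM GABA (GABA receptors), 100 µM glycine (glycine receptor), 100 µM serotonin (5-HT3A), 9 µM ATP (P2X), 1 µM acetylcholine (nicotinic).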

The target of test [3] is Ionotropic glutamate receptor NMDA 1/2D (Rattus norvegicus, UniProt P35439+Q62645). Put plainly: Negative allosteric modulation of recombinant rat GluN1/GluN2D expressed in Xenopus laevis oocytes assessed as inhibition of glutamate/glycine-induced current response at -40 mV holding potential by two-electrode voltage clamp method. The test is classed as cell-based. A digest of the protocol:
as §1

For the next test, the species on record is Homo sapiens. Put plainly: Negative allosteric modulation of human GluA2 R607Q mutant expressed in Xenopus laevis oocytes assessed as inhibition of glutamate-induced current response at 30 uM at -40 mV holding potential by two-electrode voltage clamp method relative to glutamate alone. It is filed as cell-based. A digest of the protocol: as §2
Test [4] has as its system Glutamate receptor 3 (Homo sapiens), P42263 [L513Y]. Put plainly: Negative allosteric modulation of human GluA3 L513Y mutant expressed in Xenopus laevis oocytes assessed as inhibition of glutamate-induced current response at 30 uM at -40 mV holding potential by two-electrode voltage clamp method relative to glutamate alone. It is filed as cell-based. In outline:
as §2

For test [5], the target named is T1, Ionotropic glutamate receptor NMDA 1/2D (Rattus norvegicus) (UniProt P35439+Q62645). Put plainly: Negative allosteric modulation of recombinant rat GluN1/GluN2D expressed in Xenopus laevis oocytes assessed as residual glutamate/glycine-induced current response at 10 uM at -40 mV holding potential by two-electrode voltage clamp method relative to glutamate/glycine.

Test [6] deals with CHRNA1/CHRNB1/CHRNG/CHRND (Rattus norvegicus) (UniProt P25109+P25108+P25110+P18916). Put plainly: Negative allosteric modulation of rat alpha1betagammadelta nACHR expressed in Xenopus laevis oocytes assessed as inhibition of acetylcholine-induced current response at 30 uM at -40 mV holding potential by two-electrode voltage clamp method relative to acetylcholine alone. The test is classed as cell-based. A digest of the protocol: as §2

The target of test [7] is T2, Glutamate NMDA receptor; Grin1/Grin2c (Rattus norvegicus) (UniProt P35439+Q00961). In words: Negative allosteric modulation of recombinant rat GluN1/GluN2C expressed in Xenopus laevis oocytes assessed as remaining glutamate/glycine-induced current response at 10 uM at -40 mV holding potential by two-electrode voltage clamp method relative to glutamate/glycine.
Test [8] addresses Glutamate receptor ionotropic, kainate 2 (Rattus norvegicus) (UniProt P42260). In words: Negative allosteric modulation of rat GluK2 expressed in Xenopus laevis oocytes assessed as inhibition of glutamate-induced current response at 30 uM at -40 mV holding potential in presence of concanavalin A by two-electrode voltage clamp method relative to glutamate alone. It is filed as cell-based. In outline: as §2

The species entered for test [9] is Rattus norvegicus. Put plainly: Negative allosteric modulation of rat GABAA rho expressed in Xenopus laevis oocytes assessed as inhibition of GABA-induced current response at 30 uM at -40 mV holding potential by two-electrode voltage clamp method relative to GABA alone. It is filed as cell-based. In outline:
as §2

Test [10] is filed under the species Rattus norvegicus. In words: Negative allosteric modulation of rat GABAA alpha1beta2gamma2S expressed in Xenopus laevis oocytes assessed as inhibition of GABA-induced current response at 30 uM at -40 mV holding potential by two-electrode voltage clamp method relative to GABA alone. The test is classed as cell-based. A digest of the protocol:
as §2

Test [11] concerns the target T3, Glycine receptor subunit alpha-1 (Rattus norvegicus) (UniProt P07727).
T3 sequence (whole entry): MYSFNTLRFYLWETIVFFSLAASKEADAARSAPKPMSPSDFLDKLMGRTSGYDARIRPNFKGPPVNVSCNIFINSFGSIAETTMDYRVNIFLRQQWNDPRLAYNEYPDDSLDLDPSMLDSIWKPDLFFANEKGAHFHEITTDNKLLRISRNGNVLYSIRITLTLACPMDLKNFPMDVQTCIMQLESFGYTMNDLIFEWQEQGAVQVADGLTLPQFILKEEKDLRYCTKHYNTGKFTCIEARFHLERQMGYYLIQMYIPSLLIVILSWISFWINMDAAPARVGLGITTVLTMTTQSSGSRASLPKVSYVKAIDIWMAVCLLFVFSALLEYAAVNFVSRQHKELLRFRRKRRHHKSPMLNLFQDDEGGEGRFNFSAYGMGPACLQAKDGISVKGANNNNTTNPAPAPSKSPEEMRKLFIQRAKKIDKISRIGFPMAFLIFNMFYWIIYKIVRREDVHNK
In words: Negative allosteric modulation of rat glycine alpha1 expressed in Xenopus laevis oocytes assessed as inhibition of glycine-induced current response at 30 uM at -40 mV holding potential by two-electrode voltage clamp method relative to glycine alone. The test is classed as cell-based. A digest of the protocol: as §2

For test [12], the target named is T4, 5-hydroxytryptamine receptor 3A (Rattus norvegicus) (UniProt P35563).
T4 sequence (whole entry): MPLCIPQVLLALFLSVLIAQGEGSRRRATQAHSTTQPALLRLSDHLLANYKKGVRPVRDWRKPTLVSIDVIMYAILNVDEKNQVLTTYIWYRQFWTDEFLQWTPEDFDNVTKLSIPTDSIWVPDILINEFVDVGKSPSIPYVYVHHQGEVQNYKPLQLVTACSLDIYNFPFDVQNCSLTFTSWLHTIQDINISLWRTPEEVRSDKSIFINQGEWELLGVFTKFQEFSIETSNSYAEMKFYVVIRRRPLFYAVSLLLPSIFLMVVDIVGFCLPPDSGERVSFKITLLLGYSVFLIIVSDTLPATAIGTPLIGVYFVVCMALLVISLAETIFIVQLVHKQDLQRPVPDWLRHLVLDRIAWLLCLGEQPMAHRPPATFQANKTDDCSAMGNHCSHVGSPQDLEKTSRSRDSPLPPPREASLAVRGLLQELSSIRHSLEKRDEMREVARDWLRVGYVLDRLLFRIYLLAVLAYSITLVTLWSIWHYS
In words: Negative allosteric modulation of rat 5HT3A expressed in Xenopus laevis oocytes assessed as inhibition of serotonin-induced current response at 30 uM at -40 mV holding potential by two-electrode voltage clamp method relative to serotonin alone. The test is classed as cell-based. A digest of the protocol:
as §2

Test [13] has as its target Glutamate receptor 1 (Rattus norvegicus) (UniProt P19490). In words: Negative allosteric modulation of recombinant rat GluA1 expressed in Xenopus laevis oocytes assessed as inhibition of glutamate-induced current response at 30 uM at -40 mV holding potential by two-electrode voltage clamp method relative to glutamate alone. The test is classed as cell-based. A digest of the protocol: as §2

Test [14] concerns the target T1, Ionotropic glutamate receptor NMDA 1/2D (Rattus norvegicus). Put plainly: Negative allosteric modulation of recombinant rat GluN1/GluN2D expressed in Xenopus laevis oocytes assessed as inhibition of glutamate/glycine-induced current response at 30 uM at -40 mV holding potential by two-electrode voltage clamp method relative to glutamate/glycine. It is filed as cell-based. The settings on record: values are per cent of control. A digest of the protocol:
as §1

Test [15] deals with T2, Glutamate NMDA receptor; Grin1/Grin2c (Rattus norvegicus). Put plainly: Negative allosteric modulation of recombinant rat GluN1/GluN2C expressed in Xenopus laevis oocytes assessed as inhibition of glutamate/glycine-induced current response at 30 uM at -40 mV holding potential by two-electrode voltage clamp method relative to glutamate/glycine. The test is classed as cell-based. The settings on record: values are per cent of control. In outline: as §1

The target in test [16] is Glutamate NMDA receptor; Grin1/Grin2a (Rattus norvegicus, UniProt P35439+Q00959). In words: Negative allosteric modulation of recombinant rat GluN1/GluN2A expressed in Xenopus laevis oocytes assessed as inhibition of glutamate/glycine-induced current response at -40 mV holding potential by two-electrode voltage clamp method. It is filed as cell-based. A digest of the protocol:
as §1

The target of test [17] is Glutamate NMDA receptor; Grin1/Grin2a (Rattus norvegicus) (UniProt P35439+Q00959). In words: Negative allosteric modulation of recombinant rat GluN1/GluN2A expressed in Xenopus laevis oocytes assessed as remaining glutamate/glycine-induced current response at 6 uM at -40 mV holding potential by two-electrode voltage clamp method relative to glutamate/glycine.

pIC50: −log10 of the molar value. Activity calls are given as the source filed them. No cut-off for these calls is given here.

Glutamate receptor ionotropic, kainate 2 (Rattus norvegicus), sequence (P42260 whole entry): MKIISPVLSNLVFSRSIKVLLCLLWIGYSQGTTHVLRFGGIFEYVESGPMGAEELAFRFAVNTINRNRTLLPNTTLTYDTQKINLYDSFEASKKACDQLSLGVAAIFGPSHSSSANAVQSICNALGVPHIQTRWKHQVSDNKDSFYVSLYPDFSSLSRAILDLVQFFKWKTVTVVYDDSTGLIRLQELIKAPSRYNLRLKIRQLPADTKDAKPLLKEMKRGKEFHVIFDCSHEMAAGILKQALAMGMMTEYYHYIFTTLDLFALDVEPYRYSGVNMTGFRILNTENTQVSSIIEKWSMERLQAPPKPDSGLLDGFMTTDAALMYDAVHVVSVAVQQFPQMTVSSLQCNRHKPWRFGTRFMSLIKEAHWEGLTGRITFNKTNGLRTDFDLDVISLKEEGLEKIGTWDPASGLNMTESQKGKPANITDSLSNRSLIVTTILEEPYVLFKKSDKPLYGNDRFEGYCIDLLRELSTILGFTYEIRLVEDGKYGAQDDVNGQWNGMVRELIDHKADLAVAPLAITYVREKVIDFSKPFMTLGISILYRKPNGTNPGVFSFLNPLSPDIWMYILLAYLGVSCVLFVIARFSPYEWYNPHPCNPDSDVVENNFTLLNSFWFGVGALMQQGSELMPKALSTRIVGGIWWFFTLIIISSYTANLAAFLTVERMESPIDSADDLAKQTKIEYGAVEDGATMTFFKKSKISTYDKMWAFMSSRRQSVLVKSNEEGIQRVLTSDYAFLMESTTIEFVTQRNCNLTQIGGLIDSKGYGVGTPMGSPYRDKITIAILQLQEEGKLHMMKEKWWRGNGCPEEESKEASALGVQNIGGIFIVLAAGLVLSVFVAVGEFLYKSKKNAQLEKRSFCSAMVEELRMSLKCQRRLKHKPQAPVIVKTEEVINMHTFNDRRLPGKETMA
Glutamate receptor 3 (Homo sapiens), P42263 [L513Y], sequence (P42263 whole entry L513Y): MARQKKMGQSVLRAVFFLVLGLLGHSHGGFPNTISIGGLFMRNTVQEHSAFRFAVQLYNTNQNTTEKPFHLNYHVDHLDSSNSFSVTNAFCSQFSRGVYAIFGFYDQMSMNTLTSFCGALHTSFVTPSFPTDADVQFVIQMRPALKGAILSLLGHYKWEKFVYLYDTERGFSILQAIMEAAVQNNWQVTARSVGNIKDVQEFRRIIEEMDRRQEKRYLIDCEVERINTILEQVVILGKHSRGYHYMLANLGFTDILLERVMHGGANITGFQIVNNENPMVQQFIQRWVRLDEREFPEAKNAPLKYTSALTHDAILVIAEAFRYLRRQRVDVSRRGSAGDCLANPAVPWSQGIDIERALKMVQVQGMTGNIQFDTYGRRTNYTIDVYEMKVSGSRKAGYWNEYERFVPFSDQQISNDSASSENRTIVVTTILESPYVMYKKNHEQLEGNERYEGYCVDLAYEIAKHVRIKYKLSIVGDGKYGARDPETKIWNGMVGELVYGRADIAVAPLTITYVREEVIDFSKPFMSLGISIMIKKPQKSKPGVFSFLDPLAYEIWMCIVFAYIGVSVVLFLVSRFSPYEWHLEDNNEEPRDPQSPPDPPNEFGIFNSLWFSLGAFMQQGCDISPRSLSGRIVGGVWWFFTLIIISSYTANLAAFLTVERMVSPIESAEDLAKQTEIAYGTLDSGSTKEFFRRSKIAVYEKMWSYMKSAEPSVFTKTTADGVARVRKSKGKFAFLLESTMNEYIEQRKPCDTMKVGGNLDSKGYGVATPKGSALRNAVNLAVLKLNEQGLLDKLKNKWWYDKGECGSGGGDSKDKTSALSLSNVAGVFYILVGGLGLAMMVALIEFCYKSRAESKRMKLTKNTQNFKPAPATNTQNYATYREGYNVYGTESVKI
Glutamate receptor 1 (Rattus norvegicus), sequence (P19490 whole entry): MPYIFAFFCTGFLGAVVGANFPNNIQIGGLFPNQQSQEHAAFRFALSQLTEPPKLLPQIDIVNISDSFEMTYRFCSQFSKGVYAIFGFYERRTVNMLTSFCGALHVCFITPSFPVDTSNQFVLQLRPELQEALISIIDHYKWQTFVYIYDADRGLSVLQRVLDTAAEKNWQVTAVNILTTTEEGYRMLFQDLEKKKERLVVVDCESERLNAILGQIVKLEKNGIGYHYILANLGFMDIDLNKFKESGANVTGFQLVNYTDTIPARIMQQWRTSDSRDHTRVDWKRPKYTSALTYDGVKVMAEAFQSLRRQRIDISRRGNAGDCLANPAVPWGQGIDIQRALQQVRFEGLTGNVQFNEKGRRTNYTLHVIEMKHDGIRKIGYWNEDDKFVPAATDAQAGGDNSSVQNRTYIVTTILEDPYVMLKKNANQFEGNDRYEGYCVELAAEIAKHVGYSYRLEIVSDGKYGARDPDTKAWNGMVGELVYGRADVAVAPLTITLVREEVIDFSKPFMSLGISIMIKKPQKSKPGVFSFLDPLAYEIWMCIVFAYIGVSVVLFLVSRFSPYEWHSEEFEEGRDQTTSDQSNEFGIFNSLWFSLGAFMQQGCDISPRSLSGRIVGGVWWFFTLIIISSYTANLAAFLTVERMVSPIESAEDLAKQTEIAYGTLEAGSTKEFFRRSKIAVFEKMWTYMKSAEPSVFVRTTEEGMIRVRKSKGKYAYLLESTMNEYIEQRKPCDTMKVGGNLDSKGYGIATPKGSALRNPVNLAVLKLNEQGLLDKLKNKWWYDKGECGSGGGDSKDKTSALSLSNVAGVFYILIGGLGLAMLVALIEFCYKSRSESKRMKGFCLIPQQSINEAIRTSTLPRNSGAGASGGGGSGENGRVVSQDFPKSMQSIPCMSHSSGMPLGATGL
Glutamate receptor 4 (Homo sapiens), P48058 [L505Y], sequence (P48058 whole entry L505Y): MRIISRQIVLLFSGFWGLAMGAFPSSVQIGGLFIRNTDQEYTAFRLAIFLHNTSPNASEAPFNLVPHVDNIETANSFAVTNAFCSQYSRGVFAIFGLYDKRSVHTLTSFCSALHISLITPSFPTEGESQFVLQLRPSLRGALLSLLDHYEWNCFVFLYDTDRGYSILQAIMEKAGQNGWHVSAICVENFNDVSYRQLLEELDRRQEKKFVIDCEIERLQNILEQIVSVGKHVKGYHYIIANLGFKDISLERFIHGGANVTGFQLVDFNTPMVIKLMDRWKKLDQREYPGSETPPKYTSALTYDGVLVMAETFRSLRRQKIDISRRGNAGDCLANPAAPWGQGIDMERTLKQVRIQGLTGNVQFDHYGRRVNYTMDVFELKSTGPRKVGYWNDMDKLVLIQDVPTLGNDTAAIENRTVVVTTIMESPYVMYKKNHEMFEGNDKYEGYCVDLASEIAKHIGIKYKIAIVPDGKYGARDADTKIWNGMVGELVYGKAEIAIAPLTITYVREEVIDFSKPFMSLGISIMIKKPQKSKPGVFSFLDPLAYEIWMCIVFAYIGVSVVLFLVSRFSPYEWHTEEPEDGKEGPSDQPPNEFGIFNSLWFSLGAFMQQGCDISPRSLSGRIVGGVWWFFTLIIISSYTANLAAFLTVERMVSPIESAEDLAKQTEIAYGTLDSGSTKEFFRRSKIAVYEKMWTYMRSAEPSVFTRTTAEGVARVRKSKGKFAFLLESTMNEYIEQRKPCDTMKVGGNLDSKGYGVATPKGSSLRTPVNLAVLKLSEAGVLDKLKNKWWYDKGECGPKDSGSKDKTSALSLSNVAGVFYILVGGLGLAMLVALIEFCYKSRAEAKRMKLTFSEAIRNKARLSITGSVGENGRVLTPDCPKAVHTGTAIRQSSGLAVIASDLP

`CCN(CC)C(=O)Oc1ccc(C(=O)Nc2cccc3cc[nH]c23)cc1`: the pIC50 (as a rule, the negative decadic logarithm of the IC50, by convention in mol/L) in [1] was 5.43; in test [3] it was 5.66. Besides, the inhibition entry (in test [2]; in the test listed under Homo sapiens; in test [4]; in test [8]; in the test listed under Rattus norvegicus [9]; in the test listed under Rattus norvegicus [10]) was “Active” throughout. Further, the inhibition result in test [13] is “Active”. For the same compound, the residual activity stood at 16% in test [5] and 24% in test [7]. Moreover, the inhibition result in [6], in test [11] and in test [12] was “inactive” throughout.
For `O=C(NNC(=O)c1ccc(CNS(=O)(=O)c2ccc(F)c(Cl)c2)cc1)c1ccccc1`, the residual activity in [14] is < 15%; in [15] it was < 15%; in test [5], 88%; in test [17], 5.1%; in [7] it was 95%. Also, the negative logarithm of the IC50 (pIC50) in test [16] was 6.77.
